Compound activity as filed in PubChem BioAssay.
GSIS activator: GLuc luminescence reporter in INS-1E cells, primary screen for activators of glucose-dependent secretion of insulin. INS-1E GLuc reporter insulin secretion, 2-3 h. activation, % at 16.6 µM. hit rate 0.61% among 370,000. AID 743287, 2014;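 active = lowest replicate activation of at least 40%, so every replicate reaches that level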;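 also: 0% = median of neutral control wells and 100% = median of IBMX positive control wells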
PGC1a acetyl inh: inhibitors of PGC1a acetylation signal, primary screen, cell-based, U2OS, AlphaScreen, inhibitor mode | AlphaScreen anti-acetyl-lysine; with virally co-expressed GCN5 acetyltransferase | inhibition, % at 15.6 µM | hit rate 0.17% among 350,000 | AID 651687, 2012;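 active = every replicate shows inhibition of at least 40%; inconclusive = mean inhibition at least 40% but some replicate below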;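 also: 0% = neutral control wells and 100% = positive control wells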
PAX8 inh HTS: inhibitors of PAX8-driven TPO luciferase reporter, primary screen, RMG-I cells, single concentration | SteadyGlo, 24 h | inhibition, % at 12.6 µM | hit rate 1.2% among 360,000 | AID 652154, 2013;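 active = mean replicate inhibition at least 60% with every replicate also reaching 60%; inconclusive = only one of the two criteria is met; inactive = mean below 60% and not all replicates reaching 60%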;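 also: luciferase light reporting Pax8 driven TPO promoter activity; plate controls were median of neutral control wells for no effect and mitoxantrone controls for full effect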
Xi reactivation: activators of inactive X chromosome reactivation, primary screen, imaging, XiGFP fibroblasts, GFP high-content imaging, set 2; XiGFP mouse fibroblasts, % GFP-positive cells imaging, 3 d; cells co-treated with 5-aza-dC sensitizer; scaled so ellipticine positive control = 100%; activation, % at 7.58 µM; hit rate 0.055% among 360,000;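 active = mean normalized replicate activation at least 10% and every replicate at or above 10%; inconclusive = only one of the two criteria met; inactive = mean below 10% and not all replicates reach 10%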;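 also: 0% = median of on-plate neutral control wells and 100% = ellipticine 6 µM median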
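Material: XiGFP fibroblasts, SV40-immortalized. Buffer or medium: DMEM plus 5-aza-dC sensitizer. Compound: single concentration per compound, delivered by pin transfer. Times: 3 days compound exposure. Controls: ellipticine 6 µM.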
EWS-Fli block: EWS/Fli-driven NR0B1 reporter inhibitors, primary screen, A673 cells, NR0B1 luciferase, luminescence, MLPCN library; viability-normalised; inhibition, % at 12.6 µM; hit rate 0.67% among 350,000; AID 651661, 2012;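 active = mean inhibition of at least 50% after viability correction, with every replicate also passing that limit; inconclusive = mean reaches 50% but only one of two replicates passes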;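 also: firefly luciferase signal divided by Alamar Blue viability fluorescence both relative to DMSO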
AF4-AF9 inh: inhibitors of AF4 peptide binding to AF9, primary screen, biochemical, AlphaScreen, biotin-AF4 peptide, FLAG-AF9, single point; inhibition, % at 10 µM; hit rate 0.47% among 350,000; Protein AF-9 (Homo sapiens), P42568;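 active = every replicate reaching a set inhibition limit, whatever the replicate mean, cut at about 25% in these data; inconclusive = mean inhibition reaches that limit but some replicates miss it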;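 also: 0% = plate neutral control median and 100% = total signal loss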
Target sequence (P42568 whole entry, looked up): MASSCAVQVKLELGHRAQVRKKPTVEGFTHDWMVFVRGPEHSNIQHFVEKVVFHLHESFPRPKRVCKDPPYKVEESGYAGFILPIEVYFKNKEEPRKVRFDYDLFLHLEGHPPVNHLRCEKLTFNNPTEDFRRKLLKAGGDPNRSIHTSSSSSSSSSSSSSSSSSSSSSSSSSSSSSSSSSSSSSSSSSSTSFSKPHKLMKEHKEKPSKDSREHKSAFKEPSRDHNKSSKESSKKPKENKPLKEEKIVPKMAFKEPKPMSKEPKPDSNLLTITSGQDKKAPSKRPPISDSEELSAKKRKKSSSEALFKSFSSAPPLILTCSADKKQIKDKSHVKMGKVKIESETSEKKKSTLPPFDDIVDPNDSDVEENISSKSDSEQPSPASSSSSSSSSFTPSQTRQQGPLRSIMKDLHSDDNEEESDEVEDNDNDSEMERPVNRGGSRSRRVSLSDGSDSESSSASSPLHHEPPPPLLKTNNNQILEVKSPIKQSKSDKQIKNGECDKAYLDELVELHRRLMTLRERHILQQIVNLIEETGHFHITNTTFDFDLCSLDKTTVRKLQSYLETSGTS
* = called active by the depositor; ? = inconclusive; . = not tested or not shown. Most compounds without a hit are left out; they make up all but 2.1% or so of the library.

SMILES | GSIS activator | PGC1a acetyl inh | PAX8 inh HTS | Xi reactivation | EWS-Fli block | AF4-AF9 inh
Cc1nc(Nc2ccccc2)sc1C(=O)Nc1ccccc1 | -24 | . | -33 | 0 | -51 | .
CC(=O)Nc1ccc(C(=O)CSc2cc(C)c3cccc(C)c3n2)cc1 | 3 | 4 | 123* | 0 | -3 | -2
COc1cc2nc(N(CCCN(C)C)C(=O)c3ccc(S(=O)(=O)N4CCc5ccccc5C4)cc3)sc2cc1OC | 4 | -24 | 10 | 0 | 8 | 2
CC(C)NC(=O)N(C)C[C@H]1Oc2ncc(C#Cc3ccc(F)cc3)cc2C(=O)N([C@@H](C)CO)C[C@H]1C | -15 | -4 | . | -1 | -9 | 3
Cn1cc(C(=O)c2ccc(Cl)cc2Cl)cc1C(=O)N/N=C(\N)COc1ccc(F)cc1 | . | -12 | . | . | . | .
C[C@@H]1CN([C@H](C)CO)C(=O)c2cc(NC(=O)Nc3ccccc3)ccc2O[C@@H](C)CCCCO[C@@H]1CN(C)S(=O)(=O)c1cccs1 | 14 | -7 | 10 | 0 | -10 | 3
O=C(N[C@H]1C=C[C@@H](CC(=O)N2CCc3ccccc3C2)O[C@H]1CO)C1CCOCC1 | 2 | -3 | . | 0 | -8 | -2
CN(C(=O)COC(=O)c1cccs1)c1ccccc1 | 117* | -6 | -11 | 0 | -3 | -4
N#C/C(=C/c1ccccc1OCc1ccc(F)cc1)c1ccc(C(=O)O)cc1 | 1 | -2 | 4 | 0 | 1 | 2
CC(=O)N1CCN(c2nnc(-c3ccccc3)c3ccccc23)CC1 | 40* | 0 | -2 | 0 | -8 | 1
CNC[C@H]1OCCCC[C@H](C)Oc2ccc(NC(=O)CCC(F)(F)F)cc2C(=O)N([C@@H](C)CO)C[C@@H]1C | 1 | 4 | 18 | -1 | -58 | .
COCC#Cc1cnc2c(c1)C(=O)N([C@H](C)CO)C[C@H](C)[C@H](CN(C)Cc1ccccc1F)O2 | 22 | 7 | . | 0 | 3 | -3
CCCNC(=O)N1CC2(CCN(C(=O)C3CCC3)CC2)c2c([nH]c3cc(OC)ccc23)[C@@H]1CO | -1 | . | 21 | 0 | 1 | 44*
COc1ccc(-c2c[n+]3c(n2-c2ccc(C)cc2)CCCCC3)cc1 | . | 5 | 99* | 0 | 24 | 2
COc1ccc(CN2C(=O)C(C)Nc3ncnc(N4CCOCC4)c32)cc1 (centres undefined) | -1 | . | 69* | 0 | 16 | 3
Cc1ccc(C(C)C)c(OCC(=O)Nc2ccc3c(c2)nc(CCN2CCCCC2)n3C)c1 | 17 | . | 83* | 0 | ? | 14
C=C1C2(C(=O)Nc3ccc(SC(F)F)cc3)CCC(C2)C1(C)C (centres undefined) | 15 | . | 98* | 0 | 1 | -1
CCOc1ccc(Nc2oc(-c3cccc(Cl)c3)nc2C#N)cc1 | 106* | 7 | . | . | . | .
Cc1ccc(C)c(CSc2nc3[nH]ncc3c(=O)[nH]2)c1 | -13 | . | 11 | 0 | 58* | -6
OC(c1ccccc1)(c1ccccc1)C1CCN(CCCOc2ccc(-c3ccc(F)cc3F)cc2)CC1 | 249* | . | 59 | 0 | 31 | .
Cc1ccc(-c2ccc3c(c2)O[C@H](CN(C)C(=O)Nc2ccccc2)[C@H](C)CN([C@@H](C)CO)S3(=O)=O)cc1 | -29 | 2 | 30 | -1 | 9 | 1
NC(=O)c1cc([N+](=O)[O-])ccc1NCc1ccc(N)cc1 | 3 | . | 35 | 0 | 74* | -2
Cc1ccc(S(=O)(=O)N2CC[C@@H]3[C@H]2c2cc(-c4ccc(C#N)cc4)ccc2N(C)[C@H]3CO)cc1 | 0 | -9 | 22 | 0 | 1 | -1
COc1ccc(S(=O)(=O)Nc2ccc3c(c2)C(=O)N([C@@H](C)CO)C[C@H](C)[C@@H](CN(C)C(=O)Nc2ccc(C(F)(F)F)cc2)OCCCC[C@@H](C)O3)cc1 | -9 | -10 | 84* | 0 | 5 | -2
Cc1cc(C)nc(Nc2nc3ccccc3o2)n1 | 7 | 3 | -47 | 0 | -32 | -2
SMILES | GSIS activator | PGC1a acetyl inh | PAX8 inh HTS | Xi reactivation | EWS-Fli block | AF4-AF9 inh
O=C(C[C@H]1CC[C@H]2[C@@H](COC[C@H](O)CN2Cc2nccs2)O1)NCc1ccccc1F | -10 | -1 | 4 | 0 | -3 | 0
C[C@H](CO)N1C[C@H](C)[C@H](CN(C)S(=O)(=O)c2cn(C)cn2)Oc2ccc(NC(=O)CCCCCC(=O)Nc3ccccc3N)cc2CC1=O | 16 | -2 | . | -1 | -7 | -1
COc1ccc(NC(=O)N[C@@H]2CC[C@@H](CCNC(=O)c3ccccc3F)O[C@@H]2CO)cc1 | 6 | -3 | 11 | 0 | -3 | -2
CC(C)Cn1c(SCC(=O)Nc2ccc3[nH]c(=O)[nH]c3c2)nc2ccccc2c1=O | 45* | . | -6 | 0 | 0 | -1
COc1ccc(NC(=O)N[C@@H]2CC[C@H](CC(=O)NC3CCCCC3)O[C@@H]2CO)cc1 | -13 | 7 | -5 | 0 | -2 | -4
CN(C)C(=O)CSC1c2ccccc2C(=O)N1c1ccccc1 (centres undefined) | 6 | 16 | . | . | 1 | 7
C=CC[C@@]12N=C(c3ccc(OCCCO)cc3)O[C@@H]1c1ccccc1CN(CCS(=O)(=O)c1ccccc1)C2=O | . | -4 | 77* | . | 5 | 8
CC(=O)NS(=O)(=O)c1ccc(NC(=O)/C=C/c2cn(-c3ccccc3)nc2-c2ccccc2)cc1 | -11 | 2 | -3 | 0 | -6 | -7
COc1ccc(Nc2c3c(nc4ccccc24)CCC3)c(OC)c1 | 13 | -10 | 29 | 0 | 22 | 9
O=C(NCc1ccncc1)c1cccc(S(=O)(=O)NCc2ccccc2)c1 | 10 | 1 | 3 | 0 | -1 | 12
Cc1cccc(-n2ncc3c(N4CCCC4)ncnc32)c1 | 15 | -8 | . | . | . | .
COc1ccc(NC(=O)Nc2ccc3c(c2)C(=O)N([C@H](C)CO)C[C@@H](C)[C@H](CN(C)CC2CC2)OCCCC[C@@H](C)O3)cc1 | -10 | -4 | -1 | 0 | . | 28*
CCOc1cc(-c2noc(CCC(=O)NCCc3ccccc3)n2)ccc1OC | 1 | -22 | -5 | 0 | 14 | -1
N=c1c2c(n(Cc3ccc(Cl)cc3)c3c1CCC3)CCC2 | -17 | -19 | . | . | 29 | 3
C[C@@H]1CN([C@H](C)CO)C(=O)c2cc(NS(=O)(=O)c3ccc(F)cc3)ccc2O[C@@H](C)CCCCO[C@H]1CN(C)Cc1ccc(Cl)c(Cl)c1 | -25 | 11 | 69* | 0 | 20 | 7
